Laboratory results taken from ChEMBL document CHEMBL3808338, “Combined inhibition of the EGFR/AKT pathways by a novel conjugate of quinazoline with isothiocyanate” (Eur J Med Chem, 2016).
Active and inactive are the calls of the source. No cut-off for these calls is given here.

Experiments:
[1] = target: T1, Epidermal growth factor receptor (Homo sapiens, UniProt P00533); experiment: Inhibition of EGFR-TK in human A431 cell lysate assessed as reduction in EGF stimulated kinase activity at 20 uM after 60 mins using biotinylated peptide substrate by ELISA; type: cell-free; conditions: A-431
T1 sequence (P00533 whole entry): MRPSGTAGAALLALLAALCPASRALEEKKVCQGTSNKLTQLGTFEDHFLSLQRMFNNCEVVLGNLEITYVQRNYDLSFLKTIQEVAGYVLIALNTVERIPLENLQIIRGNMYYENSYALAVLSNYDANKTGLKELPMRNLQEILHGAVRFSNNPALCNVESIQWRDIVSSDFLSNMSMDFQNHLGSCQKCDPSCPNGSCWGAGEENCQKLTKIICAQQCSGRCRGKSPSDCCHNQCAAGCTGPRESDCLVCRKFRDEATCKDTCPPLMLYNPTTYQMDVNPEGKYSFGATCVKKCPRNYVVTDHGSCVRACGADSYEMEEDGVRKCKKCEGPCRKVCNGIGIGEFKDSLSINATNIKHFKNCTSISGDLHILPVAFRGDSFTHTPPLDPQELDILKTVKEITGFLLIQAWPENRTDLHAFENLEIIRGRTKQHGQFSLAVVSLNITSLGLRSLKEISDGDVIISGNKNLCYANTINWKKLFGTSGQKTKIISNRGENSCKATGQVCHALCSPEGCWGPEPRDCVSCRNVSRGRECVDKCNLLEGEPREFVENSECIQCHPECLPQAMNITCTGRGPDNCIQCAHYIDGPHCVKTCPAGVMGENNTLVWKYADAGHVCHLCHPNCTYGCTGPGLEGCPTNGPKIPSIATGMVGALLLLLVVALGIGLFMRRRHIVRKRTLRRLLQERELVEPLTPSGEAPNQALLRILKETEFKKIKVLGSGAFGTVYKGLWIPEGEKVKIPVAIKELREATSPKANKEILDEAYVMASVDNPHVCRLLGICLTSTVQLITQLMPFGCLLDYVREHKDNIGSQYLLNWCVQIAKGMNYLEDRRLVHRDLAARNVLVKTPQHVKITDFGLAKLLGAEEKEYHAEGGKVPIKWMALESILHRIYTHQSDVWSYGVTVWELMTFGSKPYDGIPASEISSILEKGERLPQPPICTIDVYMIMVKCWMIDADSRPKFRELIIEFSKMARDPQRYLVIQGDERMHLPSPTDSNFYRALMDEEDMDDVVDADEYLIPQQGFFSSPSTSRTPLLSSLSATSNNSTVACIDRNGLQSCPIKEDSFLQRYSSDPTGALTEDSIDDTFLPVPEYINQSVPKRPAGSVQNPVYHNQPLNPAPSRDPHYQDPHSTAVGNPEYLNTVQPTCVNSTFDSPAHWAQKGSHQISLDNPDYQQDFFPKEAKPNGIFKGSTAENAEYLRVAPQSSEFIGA
Summary of the method: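 A431 cells seeded at 4x10⁶ per 100-mm dish and stimulated with EGF (100 nM) for 60 min with or without compound. Tyrosine kinase activity in lysates measured by direct colorimetric ELISA using a biotinylated peptide substrate and an anti-phosphotyrosine-HRP antibody.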

[2] = system: A-431; experiment: Antiproliferative activity against human A431 cells assessed as cell growth inhibition after 72 hrs by MTT assay; type: functional, cell-based; conditions: A-431, 72 h
Summary of the method: (§1)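 A431 or HaCaT cells seeded at 1x10⁴ cells/well, incubated 24 h, then exposed to 0.03-30 µM for 72 h at 37°C, 5% CO₂. MTT (5 mg/ml in PBS) for 4 h after a PBS wash, formazan dissolved in isopropanol, read at 405 nm. Viability expressed as % of untreated cells; IC₅₀ taken from at least three independent dose-response curves.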

[3] = system: HaCaT; experiment: Antiproliferative activity against human HaCaT cells assessed as cell growth inhibition after 72 hrs by MTT assay; type: functional, cell-based; summary of the method: as §1
[4] = Antiproliferative activity against human HGF assessed as cell growth inhibition at 30 uM after 72 hrs by MTT assay; conditions: HGF cells, read-out: GI
Summary of the method: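 Gingival fibroblasts were grown from healthy-donor biopsies of permanent molars in DMEM/F12 with 10% FCS, then seeded at 1x10⁴ cells/well. After 24 h, cells were treated for 72 h at 37°C, 5% CO₂. Read-out was MTT with isopropanol solubilization at 405 nm, expressed as % of untreated cells.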

[5] = target: T1, Epidermal growth factor receptor; experiment: Inhibition of EGFR-TK in human A431 cell lysate assessed as reduction in EGF stimulated kinase activity after 60 mins using biotinylated peptide substrate by ELISA; type: cell-based, A-431
[6] = system: A-431; experiment: Induction of apoptosis in human A431 cells assessed as DNA fragmentation at 2 uM after 24 hrs by ELISA analysis; type: functional
Summary of the method: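 A431 cells seeded at 5x10³ cells/well, then exposed to compound for 24 h at 37°C, 5% CO₂. Nucleosomal DNA fragmentation in lysate supernatants quantified by sandwich ELISA with anti-histone-biotin and anti-DNA-peroxidase antibodies and ABTS substrate (20 min), read at 405 nm. Expressed as fold increase, treated over untreated absorbance.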

[7] = system: A-431; experiment: Effect on total Akt levels in human A431 cells after 2 hrs by ELISA analysis; type: cell-based; conditions: a-431, 2 h
[8] = Chemical stability of the compound in phosphate buffer assessed as degradation at 2 uM at pH 7.2 after 0.5 to 24 hrs by HPLC analysis; type: physicochemical; conditions: pH 7.2, 2 µM
Summary of the method: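 Test solutions (2 µM) made from a 1 mg/mL DMSO stock diluted into pH 7.2 phosphate buffer and held at 37°C. Aliquots analysed by HPLC with diode-array detection on a phenyl-hexyl column at 0, 0.5, 2, 4 and 24 h.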

[9] = target: T1, Epidermal growth factor receptor; conditions: A-431, 10 uM
[10] = target: T1, Epidermal growth factor receptor; conditions: A-431, 2 uM

| Structure (SMILES) | inhibition [1] | IC50 [2] | IC50 [3] | inhibition at 72 h, 30 µM [4] | Activity [6] | further results |
| --- | --- | --- | --- | --- | --- | --- |
| O=C(CCCN=C=S)Nc1ccc2ncnc(Nc3cccc(Br)c3)c2c1 | < 50% | 17.1 µM | 16.3 µM | < 50% | – | – |
| C[S+]([O-])CCCCN=C=S (centres undefined) [SULFORAPHANE] | – | 15.8 µM | – | – | – | IC50 [5]: 9 µM |
| O=C(CCCCCCN=C=S)Nc1ccc2ncnc(Nc3cccc(Br)c3)c2c1 | < 50% | 16.1 µM | 17.3 µM | – | – | – |
| CC[C@@]1(O)C(=O)OCc2c1cc1n(c2=O)Cc2cc3ccccc3nc2-1 [CAMPTOTHECIN] | – | – | – | – | 65% | – |
| O=C(CCN=C=S)Nc1ccc2ncnc(Nc3cccc(Br)c3)c2c1 | < 50% | 17.1 µM | 18.9 µM | – | – | – |
| O=C(CCCCN=C=S)Nc1ccc2ncnc(Nc3cccc(Br)c3)c2c1 | < 50% | 16.3 µM | 18.2 µM | – | – | – |
| S=C=Nc1ccc2ncnc(Nc3cccc(Br)c3)c2c1 | – | 2.04 µM | 2.62 µM | < 50% | 40% | Activity [7]: Non-toxic; Stability [8]: Stable; IC50 [5]: 0.88 µM; inhibition [9]: 89%; inhibition [10]: Active |
| Nc1ccc2ncnc(Nc3cccc(Br)c3)c2c1 | – | 11.1 µM | 14.3 µM | < 50% | – | – |
| O=C(CCCCCN=C=S)Nc1ccc2ncnc(Nc3cccc(Br)c3)c2c1 | < 50% | 14.4 µM | 16.5 µM | < 50% | – | Stability [8]: Stable |
| C=CC(=O)Nc1ccc2ncnc(Nc3cccc(Br)c3)c2c1 | – | – | – | – | 48% | – |
